Non-standard residues stand in square brackets, D forms with d. Residues, ends and D or L forms follow the SMILES beside them. *: point of attachment. Dolaproine = CO[C@@H]([C@@H]1CCCN1)[C@@H](C)C(=O)O; Dil = CC[C@H](C)[C@H](NC)[C@@H](CC(=O)O)OC; X1 = C[C@@H](N*)[C@@H](O)c1ccccc1; NMeV = CN[C@H](C(=O)O)C(C)C

Results on five compounds are retold here after paper PMC5214883 (Molecular cancer therapeutics, 2016).

Data set [1] deals with CAIX-expressing SKRC-52 cells. Put plainly: In vitro cytotoxicity assay. The data set is classed as cell-based, human. As to conditions: read-out: IC50 (cytotoxicity), 72 h, 37 °C, MTS.
The nature of data set [2]: Linker stability assay in PBS. The data set is classed as physicochemical. As to conditions: pH 7.4.
The nature of data set [3]: Linker stability assay in mouse serum. The data set is classed as in vitro ADME.
Data set [4] is described as follows: Dose escalation study. Set-up: species or system Balb/c nu/nu mice. Conditions: female, athymic Balb/c nu/nu, mouse, in vivo. An outline of the steps: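 Escalating doses (250 or 500 nmol/Kg) were given as five injections on five consecutive days to […] female athymic Balb/c nu/nu mice aged 8–10 weeks. An acetazolamide-targeted prodrug was compared with an untargeted analogue, with three mice per group.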

The test system of data set [5] is SKRC-52 xenografts. Put plainly: Therapy experiments in mice bearing subcutaneous SKRC-52 tumors. Format: in vivo, Balb/c nu/nu mice. As to conditions: 250 nmol/Kg, ten daily administrations.
The test system of data set [6] is SKRC-52 xenografts. Conditions: cited from earlier work.

As to `COc1cccc2c1C(=O)c1c(O)c3c(c(O)c1C2=O)C[C@@](O)(C(=O)CO)C[C@@H]3O[C@H]1C[C@H]2[C@H](O[C@@H]3[C@@H](OC)OCCN32)[C@H](C)O1` [PNU-159682], the half-maximal inhibitory concentration (IC50) in data set [1] was determined as 0.16 nM.
The compound `CC[C@H](C)[C@@H]([C@@H](CC(=O)N1CCC[C@H]1[C@H](OC)[C@@H](C)C(=O)N[C@H](C)[C@@H](O)c1ccccc1)OC)N(C)C(=O)[C@@H](NC(=O)[C@H](C(C)C)N(C)C(=O)OCc1ccc(NC(=O)[C@H](CCCNC(N)=O)NC(=O)[C@@H](NC(=O)CCCCCN2C(=O)CC(SC[C@H](NC(=O)[C@H](CC(=O)O)NC(=O)[C@H](CCCNC(=N)N)NC(=O)[C@H](CC(=O)O)NC(=O)CCCCn3cc(CCCC(=O)Nc4nnc(S(N)(=O)=O)s4)nn3)C(=O)O)C2=O)C(C)C)cc1)C(C)C` (some centres unmarked) [Compound 4a] had a half-life at 100 μg/ml in data set [2] greater than 48 h. Also, in data set [3] (degradation profile in mouse serum), the “main release product (mass spectrometric analysis)” value is given as “free MMAE”. Besides, the “conjugate intact after 6 hours in mouse serum” value in data set [3] (mouse serum, 37 °C, 6 hours, LC-MS) is given as greater than 70%. Moreover, the half-life in data set [3] (mouse, mouse serum) was roughly 7 h. In data set [4], the MTD at 5 days came out at 0.5 µmol/kg. Further, in data set [5], the “acute toxicity and body weight” value was “no acute toxicity and no significant weight loss”; the durable complete response result is given as “One out of five”.
With `CCN(CC)CCNC(=O)c1c(C)[nH]c(/C=C2\C(=O)Nc3ccc(F)cc32)c1C` [sunitinib], in data set [6], the “activity against SKRC-52 tumors” value is “did not display any detectable activity”.
Take `CC[C@H](C)[C@@H]([C@@H](CC(=O)N1CCC[C@H]1[C@H](OC)[C@@H](C)C(=O)N[C@H](C)[C@@H](O)c1ccccc1)OC)N(C)C(=O)[C@@H](NC(=O)[C@@H](NC)C(C)C)C(C)C` [MMAE, monomethyl auristatin E] (H-[NMeV]V[Dil][Dolaproine]-X1): the IC50 in data set [1] was found to be 1.5 nM.
Regarding `CNC(=O)c1cc(Oc2ccc(NC(=O)Nc3ccc(Cl)c(C(F)(F)F)c3)cc2)ccn1` [sorafenib], in data set [6], the “activity against SKRC-52 tumors” value was “did not display any detectable activity”.
